Data set [1] has as its system RAW264.7. The data set is described as follows: Cytotoxicity against mouse RAW264.7 cells at 50 uM by MTT assay. The class given is cell-based. The following applies: raw264.7, 50 µM.
Data set [2] relates to RAW264.7. The data set is described as follows: Antiinflammatory activity in mouse RAW264.7 cells assessed as inhibition of LPS-stimulated nitric oxide production at 0.4 to 10 uM after 24 hrs by Griess assay. The class given is functional, cell-based. The method in brief:
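NO made by LPS-stimulated RAW 264.7 cells was measured by Griess reaction. Each compound was screened at 0.4, 2.0 and 10.0 μM, all below the 50 μM level checked for viability by MTT. Results are mean ± SD from at least three independent experiments run in triplicate.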

Data set [3] deals with RAW264.7. Nature of the data set: Antiinflammatory activity in mouse RAW264.7 cells assessed as inhibition of LPS-stimulated TNFalpha production at 10 uM by ELISA. In kind it is functional. The method in brief:
(§1)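 RAW 264.7 cells were stimulated with LPS, with or without each compound at 0.4, 2.0 and 10.0 μM, and secreted TNF-α was measured. Concentrations were kept below 50 μM, the level checked by MTT for viability. Values are mean ± SD from at least three independent experiments, each run in triplicate.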

The test system of data set [4] is RAW264.7. The data set is described as follows: Antiinflammatory activity in mouse RAW264.7 cells assessed as inhibition of LPS-stimulated TNFalpha production at 2 uM by ELISA. The class given is functional. The method in brief:
as §1

The subject of data set [5] is RAW264.7. Nature of the data set: Antiinflammatory activity in mouse RAW264.7 cells assessed as inhibition of LPS-stimulated TNFalpha production at 0.4 to 2 uM by ELISA. In kind it is functional, cell-based. The method in brief: as §1
The subject of data set [6] is RAW264.7. The data set is described as follows: Antiinflammatory activity in mouse RAW264.7 cells assessed as inhibition of LPS-stimulated nitric oxide production at 10 uM after 24 hrs by Griess assay. In kind it is functional. The following applies: RAW264.7, 24 h. The method in brief: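 Nitrite in the medium measured by Griess reaction and given as % inhibition of NO production. Celecoxib (1.0 μM) served as reference. Mean SD of at least three independent experiments, each in triplicate.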

Data set [7] concerns RAW264.7. The data set is described as follows: Inhibition of COX2 protein expression in LPS-stimulated mouse RAW264.7 cells by Western blot analysis. In kind it is functional, cell-based. The method in brief:
(§2)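 RAW 264.7 cells exposed to LPS (1 μg/ml) with or without test agent at 0.4, 2 and 10 μM. Celecoxib (1 μM) served as reference. COX-2 and iNOS protein detected by Western blot, with actin as loading control.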

The subject of data set [8] is RAW264.7. Nature of the data set: Inhibition of iNOS protein expression in LPS-stimulated mouse RAW264.7 cells by Western blot analysis. The class given is functional, cell-based. The method in brief: as §2

The source made the active and inactive calls. No cut-off for these calls is given here.

Consider 18 compounds from ChEMBL document CHEMBL3351495, “Anti-inflammatory components of Chrysanthemum indicum flowers” (Bioorg Med Chem Lett, 2015).

`CC1=C(C/C=C\CCO[C@@H]2O[C@H](CO)[C@@H](O)[C@H](O)[C@H]2O)C(=O)CC1`: the Activity result in the data set on RAW264.7 [1] is reported as “Non-toxic”. Further, in the data set with RAW264.7 [2], the inhibition entry was “inactive”. In addition, the inhibition at 10 µM in the data set with RAW264.7 [3] was 23%. The inhibition at 2 µM with RAW264.7 [4] worked out at 11.8%.

Consider `CC[C@H](C)C(=O)OC[C@@H]1O[C@@]2(C(=O)OC)C[C@@H](O)[C@@H](O)[C@@H]1O2`, for which the Activity entry in the data set on RAW264.7 [1] is reported as “Non-toxic”. The inhibition entry with RAW264.7 [2] is “inactive”. Further, the inhibition at 10 µM in the data set with RAW264.7 [3] was 22%. Moreover, the inhibition at 2 µM in the data set with RAW264.7 [4] amounted to 14.4%.

On to `COC(=O)[C@]1(O)C[C@@H](O)[C@@H](O)[C@H](OC(=O)/C=C/c2ccc(O)c(O)c2)C1` [CHLOROGENIC ACID METHYL ESTER], for which the Activity entry with RAW264.7 [1] is listed as “Non-toxic”. The inhibition result with RAW264.7 [2] and in the data set with RAW264.7 [5] was “inactive” throughout.

In the case of `COc1cc(-c2cc(=O)c3c(O)cc(O)cc3o2)cc(OC)c1O` [TRICIN], in the data set on RAW264.7 [1], the Activity result is “Non-toxic”. The inhibition result in the data set with RAW264.7 [2] was “inactive”.

`COC(=O)[C@]1(O)C[C@@H](O)[C@@H](OC(=O)/C=C/c2ccc(O)c(O)c2)[C@H](O)C1`: in the data set with RAW264.7 [1], the Activity entry is listed as “Non-toxic”. The inhibition entry with RAW264.7 [2] and in the data set on RAW264.7 [5] was “inactive” each time.

On to `O=c1cc(-c2ccc(O)c(O)c2)oc2cc(O[C@@H]3O[C@H](CO)[C@@H](O)[C@H](O)[C@H]3O)cc(O)c12` [GALUTEOLIN], for which the Activity entry in the data set on RAW264.7 [1] is reported as “Non-toxic”. Further, the inhibition result with RAW264.7 [2] and with RAW264.7 [5] was “inactive” each time. Further, in the data set with RAW264.7 [3], the inhibition at 10 µM came to 13%.

With `COc1cc(-c2oc3cc(O)cc(O)c3c(=O)c2O[C@@H]2O[C@H](CO)[C@@H](O)[C@H](O)[C@H]2O)ccc1O`, the Activity result in the data set with RAW264.7 [1] was “Non-toxic”. Moreover, in the data set on RAW264.7 [2], the inhibition result was “inactive”.

Consider `COC(=O)[C@]1(O)C[C@@H](OC(=O)/C=C/c2ccc(O)c(O)c2)[C@@H](O)[C@H](OC(=O)/C=C/c2ccc(O)c(O)c2)C1`, for which the Activity entry in the data set on RAW264.7 [1] is given as “Non-toxic”. The inhibition entry with RAW264.7 [2] was “inactive”.

Turning to `O=c1c(O)c(-c2ccc(O)c(O)c2)oc2cc(O[C@@H]3O[C@H](CO)[C@@H](O)[C@H](O)[C@H]3O)cc(O)c12` [QUERCIMERITRIN], the figures for the inhibition at 10 µM with RAW264.7 [6] and in the data set with RAW264.7 [3] were 36.5% and 13%, respectively. Besides, the Activity result in the data set on RAW264.7 [1] is reported as “Non-toxic”. Moreover, the inhibition entry in the data set with RAW264.7 [7] and in the data set with RAW264.7 [8] was “Dose-dependent effect” throughout. In addition, in the data set on RAW264.7 [5], the inhibition result is “inactive”.

On to `COc1cc(CCCO)cc(OC)c1O[C@@H]1O[C@H](CO)[C@@H](O)[C@H](O)[C@H]1O` [DIHYDROSYRINGIN], for which the Activity result with RAW264.7 [1] was “Non-toxic”. Moreover, the inhibition result in the data set on RAW264.7 [2] and in the data set with RAW264.7 [5] was “inactive” throughout. Moreover, in the data set on RAW264.7 [3], the inhibition at 10 µM stood at 13%.

With `O=c1cc(-c2ccc(O)cc2)oc2cc(O[C@@H]3O[C@H](CO)[C@@H](O)[C@H](O)[C@H]3O)cc(O)c12` [APIGETRIN], the Activity entry in the data set with RAW264.7 [1] is “Non-toxic”. In the data set on RAW264.7 [2], the inhibition entry was “inactive”.

Regarding `O=C(/C=C/c1ccc(O)c(O)c1)O[C@@H]1C[C@@](OC(=O)/C=C/c2ccc(O)c(O)c2)(C(=O)O)C[C@@H](O)[C@@H]1O` [CYNARIN], the Activity entry with RAW264.7 [1] is recorded as “Non-toxic”. In addition, the inhibition result with RAW264.7 [2] and with RAW264.7 [5] was “inactive” each time.

Turning to `O=c1c(O)c(-c2ccc(O)c(O)c2)oc2cc(O)cc(O)c12` [QUERCETIN], the inhibition at 10 µM with RAW264.7 [6] stood at 46.1%; with RAW264.7 [3] it was 13%. Further, the Activity result in the data set with RAW264.7 [1] was “Non-toxic”. The inhibition entry with RAW264.7 [7] and with RAW264.7 [8] was “Dose-dependent effect” in each case. In addition, the inhibition result with RAW264.7 [5] was “inactive”.

On to `OC[C@H]1O[C@@H](OCCc2ccccc2)[C@H](O)[C@@H](O)[C@@H]1O`, for which, in the data set with RAW264.7 [1], the Activity result is on record as “Non-toxic”. Also, the inhibition result in the data set on RAW264.7 [2] and in the data set on RAW264.7 [5] was “inactive” throughout. Besides, the inhibition at 10 µM in the data set with RAW264.7 [3] is 13%.

`COc1cc(/C=C/CO)cc(OC)c1O[C@@H]1O[C@H](CO)[C@@H](O)[C@H](O)[C@H]1O` [SYRINGIN]: in the data set with RAW264.7 [1], the Activity entry is recorded as “Non-toxic”. Further, the inhibition entry in the data set with RAW264.7 [2] and with RAW264.7 [5] was “inactive” each time. Also, in the data set on RAW264.7 [3], the inhibition at 10 µM came out at 13%.

With `OC[C@H]1O[C@@H](OCc2ccccc2)[C@H](O)[C@@H](O)[C@@H]1O`, in the data set on RAW264.7 [1], the Activity result is “Non-toxic”. For the same compound, the inhibition result in the data set on RAW264.7 [2] and in the data set with RAW264.7 [5] was “inactive” each time.

Take `COC(=O)[C@]1(O)C[C@@H](O)[C@@H](OC(=O)/C=C/c2ccc(O)c(O)c2)[C@H](OC(=O)/C=C/c2ccc(O)c(O)c2)C1`: the Activity entry in the data set on RAW264.7 [1] was “Non-toxic”. Besides, the inhibition result in the data set with RAW264.7 [2] and in the data set on RAW264.7 [5] was “inactive” throughout. In the data set with RAW264.7 [3], the inhibition at 10 µM was found to be 13%.

Turning to `O=C(/C=C/c1ccc(O)c(O)c1)O[C@@H]1C[C@](O)(C(=O)O)C[C@@H](O)[C@H]1O` [CHLOROGENIC ACID], the Activity entry with RAW264.7 [1] was “Non-toxic”. In the data set on RAW264.7 [2], the inhibition entry was “inactive”. The inhibition at 10 µM in the data set on RAW264.7 [3] is 24.7%. Besides, in the data set with RAW264.7 [4], the inhibition at 2 µM stood at 16.1%.
